From ChEMBL document CHEMBL2034980, “N⁴-Phenyl-substituted 2-acetylpyridine thiosemicarbazones: cytotoxicity against human tumor cells, structure-activity relationship studies and investigation on the mechanism of action” (Bioorg Med Chem, 2012)
The source made the active and inactive calls. The calls are words filed in the database; no cut-off is given here.

What was measured:
MCF7 [1] = assay: Induction of apoptosis in human MCF7 cells assessed as DNA fragmentation at 1 uM after 48 hrs by DAPI staining; format: functional, cell-based
Procedure, shortened: (§1)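 Cells were treated at 1 μM for 48 h, washed in PBS and fixed in 70% methanol for 30 min at room temperature. They were stained with 0.4 μg mL⁻¹ DAPI for 1 h in the dark, and nuclear condensation and fragmentation were scored by fluorescence microscopy (385–410 nm).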

U-87MG ATCC [2] = assay: Induction of apoptosis in human U87 cells assessed as irregularities in cellular shape at 1 uM after 48 hrs by DAPI staining; format: functional, cell-based
U-87MG ATCC [3] = assay: Induction of apoptosis in human U87 cells assessed as cell shrinkage at 1 uM after 48 hrs by DAPI staining; format: functional, cell-based
U-87MG ATCC [4] = assay: Induction of apoptosis in human U87 cells assessed as DNA fragmentation at 1 uM after 48 hrs by DAPI staining; format: functional, cell-based; procedure, shortened: as §1
T98G [5] = assay: Induction of apoptosis in human T98G cells assessed as irregularities in cellular shape at 1 uM after 48 hrs by DAPI staining; format: functional, cell-based
T98G [6] = assay: Cytotoxicity against human T98G cells expressing mutant p53 after 48 hrs by MTT assay; format: functional, cell-based
Procedure, shortened: (§2)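 MTT assay. Cells were grown in DMEM with 10% FBS and penicillin/streptomycin at 37 °C under 5% CO2, seeded at 1–2×10^3 cells/well and treated 12 h later with 1×10^-12 to 1×10^-5 M ([…] from DMSO stock, final DMSO <0.5%) for 48 h. MTT was added at 0.5 mg mL⁻¹, formazan dissolved in DMSO and read at 570 nm. IC50 is the concentration giving 50% cytotoxicity. Quadruplicates, ≥3 independent experiments.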

MCF7 [7] = assay: Induction of apoptosis in human MCF7 cells assessed as appearance of autophagolysosomes at 1 uM after 48 hrs by acridine orange/ethidium bromide staining-based microscopy; format: functional, cell-based
Procedure, shortened: (§3)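 After 48 h at 1 μM, cells were incubated for 15 min in serum-free medium containing 1 μg mL⁻¹ acridine orange and 1 μg mL⁻¹ ethidium bromide. The medium was removed and cells imaged by inverted fluorescence microscopy (530–650 nm). Green/orange nuclear patterns and acidic cytoplasmic vacuoles were scored.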

MCF7 [8] = assay: Induction of apoptosis in human MCF7 cells assessed as chromatin condensation at 1 uM after 48 hrs by acridine orange/ethidium bromide staining-based microscopy; format: functional, cell-based; procedure, shortened: as §3
[9] = Haemolytic activity in human RBC after 1 hr by photometry; format: ADME, cell-based; conditions: Erythrocyte
Procedure, shortened: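 Human EDTA blood was spun at 700xg for 10 min and the erythrocytes washed three times in cold PBS pH 7.4, then resuspended in it. Cells were incubated with varying compound concentrations for 1 h at 37 °C with shaking. After centrifugation, released haemoglobin was read at 540 nm to give the IC50. Mean ± SD, n = 4.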

T98G [10] = assay: Induction of apoptosis in human T98G cells assessed as membrane blebbing at 1 uM after 48 hrs […]; format: functional, cell-based
T98G [11] = assay: Induction of apoptosis in human T98G cells assessed as cell shrinkage at 1 uM after 48 hrs by DAPI staining; format: functional, cell-based
U-87MG ATCC [12] = assay: Induction of apoptosis in human U87 cells assessed as chromatin condensation at 1 uM after 48 hrs by DAPI staining; format: functional, cell-based; procedure, shortened: as §1
MCF7 [13] = assay: Induction of apoptosis in human MCF7 cells assessed as cell shrinkage at 1 uM after 48 hrs by DAPI staining; format: functional, cell-based
T98G [14] = assay: Induction of apoptosis in human T98G cells assessed as appearance of autophagolysosomes at 1 uM after 48 hrs by acridine orange/ethidium bromide staining-based microscopy; format: functional, cell-based; procedure, shortened: as §3
U-87MG ATCC [15] = assay: Induction of apoptosis in human U87 cells assessed as membrane blebbing at 1 uM after 48 hrs by DAPI staining; format: functional, cell-based
MCF7 [16] = assay: Induction of apoptosis in human MCF7 cells assessed as chromatin condensation at 1 uM after 48 hrs by DAPI staining; format: functional, cell-based; procedure, shortened: as §1
U-87MG ATCC [17] = assay: Induction of apoptosis in human U87 cells assessed as appearance of autophagolysosomes at 1 uM after 48 hrs by acridine orange/ethidium bromide staining-based microscopy; format: functional, cell-based; procedure, shortened: as §3
T98G [18] = assay: Induction of apoptosis in human T98G cells assessed as chromatin condensation at 1 uM after 48 hrs by DAPI staining; format: functional, cell-based; procedure, shortened: as §1
T98G [19] = assay: Induction of apoptosis in human T98G cells assessed as DNA fragmentation at 1 uM after 48 hrs by DAPI staining; format: functional, cell-based; procedure, shortened: as §1
U-87MG ATCC [20] = assay: (§4) Cytotoxicity against human U87 cells expressing wild-type p53 after 48 hrs by MTT assay; format: functional, cell-based; procedure, shortened: as §2
[21] = as §4; format: functional, cell-based, U-87MG ATCC; conditions: U-87 MG; procedure, shortened: as §2
U-87MG ATCC [22] = assay: Induction of apoptosis in human U87 cells assessed as chromatin condensation at 1 uM after 48 hrs by acridine orange/ethidium bromide staining-based microscopy; format: functional, cell-based; procedure, shortened: as §3
MCF7 [23] = assay: Induction of apoptosis in human MCF7 cells assessed as membrane blebbing at 1 uM after 48 hrs by DAPI staining; format: functional, cell-based
MCF7 [24] = assay: Cytotoxicity against human MCF7 cells after 48 hrs by MTT assay; format: functional, cell-based; conditions: for IC50: MCF7, 48 h; procedure, shortened: as §2
T98G [25] = assay: Induction of apoptosis in human T98G cells assessed as chromatin condensation at 1 uM after 48 hrs by acridine orange/ethidium bromide staining-based microscopy; format: functional, cell-based; procedure, shortened: as §3
MCF7 [26] = assay: Induction of apoptosis in human MCF7 cells assessed as irregularities in cellular shape at 1 uM after 48 hrs by DAPI staining; format: functional, cell-based

With CC(=NNC(S)=Nc1ccccc1Cl)c1ccccn1 (mixture of isomers) the Activity (MCF7 [1]) was “Active”, the Activity (U-87MG ATCC [2]) was “Active” and the Activity (U-87MG ATCC [3]) was “Active”. For the same compound, the Activity (U-87MG ATCC [4]) was “Active”, the Activity (T98G [5]) was “Active” and the Activity (T98G [6]) was “Dose-dependent effect”. For the same compound, the IC50 (T98G [6]; read-out: IC50) was 1.1 nM, the Activity (MCF7 [7]) was “Active” and the Activity (MCF7 [8]) was “Active”. The IC50 [9] was over 10000 nM, the Activity (T98G [10]) was “Active” and the Activity (T98G [11]) was “Active”. The Activity (U-87MG ATCC [12]) was “Active”, the Activity (MCF7 [13]) was “Active” and the Activity (T98G [14]) was “Active”. For the same compound, the Activity (U-87MG ATCC [15]) was “Active”, the Activity (MCF7 [16]) was “Active” and the Activity (U-87MG ATCC [17]) was “Active”. The Activity (T98G [18]) was “Active”, the Activity (T98G [19]) was “Active” and the Activity (U-87MG ATCC [20]) was “Dose-dependent effect”. The IC50 ([21]; read-out: IC50) was 2.6 nM, the Activity (U-87MG ATCC [22]) was “Active” and the Activity (MCF7 [23]) was “Active”. For the same compound, the Activity (MCF7 [24]) was “Dose-dependent effect”, the IC50 (MCF7 [24]; read-out: IC50) was 0.16 nM and the Activity (T98G [25]) was “Active”. For the same compound, the Activity (MCF7 [26]) was “Active”.
For CC(=NNC(=S)Nc1ccc([N+](=O)[O-])cc1)c1ccccn1 (mixture of isomers), the Activity (MCF7 [1]) was “Active”, the Activity (U-87MG ATCC [2]) was “Active” and the Activity (U-87MG ATCC [3]) was “Active”. For the same compound, the Activity (U-87MG ATCC [4]) was “Active”, the Activity (T98G [5]) was “Active” and the Activity (T98G [6]) was “Dose-dependent effect”. The IC50 (T98G [6]; read-out: IC50) was 140 nM, the Activity (MCF7 [7]) was “Active” and the Activity (MCF7 [8]) was “Active”. The IC50 [9] was over 10000 nM, the Activity (T98G [10]) was “Active” and the Activity (T98G [11]) was “Active”. For the same compound, the Activity (U-87MG ATCC [12]) was “Active”, the Activity (MCF7 [13]) was “Active” and the Activity (T98G [14]) was “Active”. For the same compound, the Activity (U-87MG ATCC [15]) was “Active”, the Activity (MCF7 [16]) was “Active” and the Activity (U-87MG ATCC [17]) was “Active”. The Activity (T98G [18]) was “Active”, the Activity (T98G [19]) was “Active” and the Activity (U-87MG ATCC [20]) was “Dose-dependent effect”. The IC50 ([21]; read-out: IC50) was 160 nM, the Activity (U-87MG ATCC [22]) was “Active” and the Activity (MCF7 [23]) was “Active”. For the same compound, the Activity (MCF7 [24]) was “Dose-dependent effect”, the IC50 (MCF7 [24]; read-out: IC50) was 52 nM and the Activity (T98G [25]) was “Active”. For the same compound, the Activity (MCF7 [26]) was “Active”.
In the case of CC(=NNC(=S)Nc1cccc(Cl)c1)c1ccccn1 (mixture of isomers), the Activity (MCF7 [1]) is reported as “Active”, the Activity (U-87MG ATCC [2]) is reported as “Active” and the Activity (U-87MG ATCC [3]) is reported as “Active”. For the same compound, the Activity (U-87MG ATCC [4]) was “Active”, the Activity (T98G [5]) was “Active” and the Activity (T98G [6]) was “Dose-dependent effect”. For the same compound, the IC50 (T98G [6]; read-out: IC50) was 1 nM, the Activity (MCF7 [7]) was “Active” and the Activity (MCF7 [8]) was “Active”. The IC50 [9] was over 10000 nM, the Activity (T98G [10]) was “Active” and the Activity (T98G [11]) was “Active”. The Activity (U-87MG ATCC [12]) was “Active”, the Activity (MCF7 [13]) was “Active” and the Activity (T98G [14]) was “Active”. The Activity (U-87MG ATCC [15]) was “Active”, the Activity (MCF7 [16]) was “Active” and the Activity (U-87MG ATCC [17]) was “Active”. For the same compound, the Activity (T98G [18]) was “Active”, the Activity (T98G [19]) was “Active” and the Activity (U-87MG ATCC [20]) was “Dose-dependent effect”. For the same compound, the IC50 ([21]; read-out: IC50) was 31 nM, the Activity (U-87MG ATCC [22]) was “Active” and the Activity (MCF7 [23]) was “Active”. The Activity (MCF7 [24]) was “Dose-dependent effect”, the IC50 (MCF7 [24]; read-out: IC50) was 24 nM and the Activity (T98G [25]) was “Active”. The Activity (MCF7 [26]) was “Active”.
In the case of C/C(=N/NC(=S)Nc1cccc([N+](=O)[O-])c1)c1ccccn1, the IC50 (T98G [6]; read-out: pIC50 (converted)) is reported as 140 nM, the IC50 ([21]; read-out: pIC50 (converted)) is reported as 69 nM and the IC50 (MCF7 [24]; read-out: pIC50 (converted)) is reported as 38 nM.
Work on C/C(=N/NC(=S)Nc1ccccc1I)c1ccccn1 yielded an IC50 (T98G [6]; read-out: pIC50 (converted)) of 8.09 nM, an IC50 ([21]; read-out: pIC50 (converted)) of 6.1 nM and an IC50 (MCF7 [24]; read-out: pIC50 (converted)) of 4.1 nM.
With C/C(=N\NC(=S)Nc1ccc(Cl)cc1)c1ccccn1 the IC50 (T98G [6]; read-out: pIC50 (converted)) was 5.9 nM, the IC50 ([21]; read-out: pIC50 (converted)) was 1.7 nM and the IC50 (MCF7 [24]; read-out: pIC50 (converted)) was 8.49 nM.
With C/C(=N\NC(=S)Nc1cccc(I)c1)c1ccccn1 the IC50 (T98G [6]; read-out: pIC50 (converted)) was 61 nM, the IC50 ([21]; read-out: pIC50 (converted)) was 83.9 nM and the IC50 (MCF7 [24]; read-out: pIC50 (converted)) was 45 nM.
